M5 PAM – CHRM5 positive allosteric modulation. P08912. CHO-K1 hM5, Fluo-8 calcium, ACh EC20 PAM; 0% = ACh EC20, 100% = ACh EC100. activation, % at 3 µM. 360,000 tested, 0.3% active;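 active means activation above the run cutoff, the mean activation of all test compounds plus 3 SD, cut at about 18% in these data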
Target sequence (P08912 whole entry, looked up): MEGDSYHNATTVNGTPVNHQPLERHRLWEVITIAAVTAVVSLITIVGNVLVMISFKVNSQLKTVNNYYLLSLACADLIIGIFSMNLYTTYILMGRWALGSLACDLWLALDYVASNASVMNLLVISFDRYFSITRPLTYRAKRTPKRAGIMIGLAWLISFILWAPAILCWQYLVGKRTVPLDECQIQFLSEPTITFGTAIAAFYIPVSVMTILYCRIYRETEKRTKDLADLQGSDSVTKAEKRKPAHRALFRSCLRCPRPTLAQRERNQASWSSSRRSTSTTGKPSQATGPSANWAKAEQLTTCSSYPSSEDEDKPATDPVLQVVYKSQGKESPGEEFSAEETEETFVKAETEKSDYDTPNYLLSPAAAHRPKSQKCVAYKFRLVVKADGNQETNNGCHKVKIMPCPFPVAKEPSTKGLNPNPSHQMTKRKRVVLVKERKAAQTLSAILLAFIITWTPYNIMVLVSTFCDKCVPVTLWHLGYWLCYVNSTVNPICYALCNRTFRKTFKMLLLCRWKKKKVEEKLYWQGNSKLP
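system = human M5 receptor in CHO-K1 cells | reagent = EC20 acetylcholine as agonist stimulus | compound dosing = single-point, 3 µM nominal | incubation = Fluo-8 loading 80 min at 37 °C plus 30 min room temperature | detection = Fluo-8 calcium dye fluorescence, kinetic read | benchmarks = low control EC20 acetylcholine (0%), high control EC100 acetylcholine (100%)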
CHRM4 agonist – agonists of human muscarinic M4 receptor (CHRM4). P08173. CHO-K1 hM4/Gqi5, Fluo-8 calcium fluorescence; vehicle 0%, full acetylcholine response 100%. activation, % at 3 µM. 360,000 tested, 0.14% active. AID 624127;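 active means activation above the run mean over all test wells plus 3 SD, cut at about 32% in these data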;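 further: peak over basal fluorescence ratio per well then scaled between controls; 0% = DMSO wells and 100% = acetylcholine at EC100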
M4 PAM – CHRM4 positive allosteric modulation; P08173; activation, % at 3 µM; CHO-K1 hM4/Gqi5, Fluo-8 calcium fluorescence, ACh EC20; 0% = ACh EC20, 100% = maximal ACh; 360,000 tested, 0.4% active;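 active means activation above its plate's cutoff, the mean activation of sample wells plus 3 SD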
CHRM5 agonist – CHRM5 agonism in calcium assay; CHO-K1 hM5 cells, Fluo-8 calcium fluorescence; 0% DMSO wells, 100% maximal acetylcholine response; activation, % at 3 µM; 360,000 tested, 0.19% active;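 active means activation above the run's mean over test compounds plus 3 SD, cut at about 23% in these data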;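 further: signal is peak over basal fluorescence ratio across the kinetic read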
M5 antag – CHRM5 antagonism in calcium assay. AID 624040. 360,000 tested, 0.59% active. inhibition, % at 3 µM. P08912. CHO-hM5 cells, Fluo-8 calcium fluorescence, ACh EC80;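 active means inhibition above a per-plate cutoff, the mean of that plate's test compounds plus 3 SD, cut at about 27% in these data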;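 further: 0% = acetylcholine EC80 with DMSO and 100% = DMSO without agonist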
CHRM4 antagonist – CHRM4 antagonism in calcium assay; inhibition, % at 3 µM; CHO-hM4 cells, ACh EC80, Fluo-8 calcium fluorescence; 360,000 tested, 0.73% active; P08173;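 active means inhibition above its plate's cutoff, the mean inhibition of sample wells plus 3 SD, cut at about 27% in these data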;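 further: 0% = acetylcholine EC80 with DMSO and 100% = DMSO without agonist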
* hit, by the source's call. Compounds with a hit are over-represented: about 1.8% of the library has one in this group of screens.

SMILES	M5 PAM	CHRM4 agonist	M4 PAM	CHRM5 agonist	M5 antag	CHRM4 antagonist
Cn1c(N)c(C(=O)COC(=O)/C=C/c2ccc(Cl)cc2Cl)c(=O)n(C)c1=O	-1.8	0.9	-0.7	1.1	-1.4	9.5
C(=NOCc1ccccc1)c1cccnc1	1.8	0.6	3.4	5.9	-5.8	-7.0
Cc1ccc(Cl)cc1N1CCN(C(=O)CSc2nnc3n2C(C)(C)Cc2ccccc2-3)CC1	-23.9	13.1	-17.9	4.3	40.9*	33.3*
Nc1nc(Nc2ccccc2F)sc1C(=O)c1ccccc1	5.7	0.8	2.0	28.1*	-6.0	-1.6
CN(C(=O)COC(=O)c1ccc2ccccc2n1)C1CCCCC1	10.9	1.8	24.9*	2.0	0.5	1.5
N=C1/C(=C\c2coc3ccccc3c2=O)C(=O)N=C2SC=CN12	-33.5	106.8*	-43.4	108.9*	34.1*	37.8*
CCOC(=O)/C(=C\c1ccccc1)NC(=O)c1ccccc1	18.7*	1.7	0.5	3.8	-18.5	-6.3
Cc1ccc(OCCCCn2ccnc2C)c(C)c1	-17.0	13.2	-8.3	-11.7	7.0	-6.5
Cc1cnc(NC(=O)c2cncc(Br)c2)s1	2.4	1.3	20.3*	-8.7	-2.0	-4.9
O=C(COC(=O)c1cc(S(=O)(=O)N2CCOCC2)ccc1F)NCCc1ccc(F)cc1	-11.1	6.1	1.2	0.4	10.4	-5.1
C=CCN(CC=C)S(=O)(=O)c1ccc(C(=O)Nc2nnc(CSC)o2)cc1	-3.9	-0.5	-0.7	6.1	5.2	8.9
COc1ccc(C)cc1S(=O)(=O)N(CC(=O)O)c1ccccc1	2.7	0.8	-0.7	-1.0	-4.5	-3.5
O=C(c1ccc(Cl)cc1)N1CCOc2ccccc21	1.0	-1.8	-4.3	-7.5	9.4	3.5
CCOc1ccccc1NC(=O)NC1CC2CCCC(C1)N2Cc1nnnn1CCc1ccccc1 (stereo not drawn)	-4.9	-0.5	-10.7	-3.9	-8.5	42.3*
CNC[C@@H]1OCc2ccccc2-c2ccccc2C(=O)N([C@H](C)CO)C[C@@H]1C	3.8	0.8	6.7	-1.3	-12.5	-14.9
Cc1cc(/C=C2\NC(=S)N(C)C2=O)ccc1N1CCCC1	-22.8	81.8*	-24.8	138.5*	58.9*	44.9*
Cc1nnsc1C(=O)NC1CCCc2c1cnn2-c1ccccc1F (stereo not drawn)	-9.1	10.2	-1.3	6.1	7.6	2.7
CCCN(CC(=O)Nc1ccccc1C)C(=O)c1cccc(S(=O)(=O)N2CCc3ccccc3C2)c1	-16.2	21.7	-14.8	6.7	28.1*	23.2
CCc1sc(C(=O)Nc2ncccc2C)cc1C	0.3	1.9	4.6	-0.3	8.8	9.8
COc1ccc(C2CC(=O)C(C=NCCO)=C(O)C2)cc1 (stereo not drawn)	19.0*	1.1	-3.1	5.2	-12.5	-9.9
COc1ccc(C2(C)NC(=O)N(CC(=O)c3cc(C)n(C4CC4)c3C)C2=O)cc1 (stereo not drawn)	-6.9	35.3*	1.3	42.0*	-0.1	2.2
COC(=O)CN1CCN(C(c2ccccc2)c2ccccc2)CC1	1.0	-0.4	-6.5	-7.3	1.6	8.8
Cc1n[nH]c(C)c1CCCCOc1ccccc1[N+](=O)[O-]	-23.5	13.2	-13.2	-6.4	34.5*	13.0
Cc1cccc(NC(=O)c2ccc(OCc3c(C)noc3C)cc2)c1	1.7	2.7	-5.1	-4.7	1.4	6.6
Cc1cccc(C)c1-n1nnnc1C1(C)CCC(=O)N1c1ccc(N2CCOCC2)cc1 (stereo not drawn)	-1.8	0.7	-1.6	-0.3	2.4	0.4
SMILES	M5 PAM	CHRM4 agonist	M4 PAM	CHRM5 agonist	M5 antag	CHRM4 antagonist
O=C(/C=C/c1cccc(F)c1)Nc1ccc(S(=O)(=O)N2CCOCC2)cc1	18.8*	2.9	11.2	-3.9	12.0	-15.1
Cc1cccc(C)c1C(=NCCCN(C)C)c1ccccc1	-17.9	1.6	-18.5	-9.4	80.2*	38.2*
Cc1cccc(C(=O)NC(=S)NNC(=O)c2cccs2)c1	-7.7	5.5	-8.0	5.7	11.3	15.0
CCNS(=O)(=O)c1ccc(OCCNS(C)(=O)=O)cc1	-0.6	0.9	8.2	0.4	3.4	0.2
CCCCN(C(=O)C1CCCO1)c1c(N)n(CC(C)C)c(=O)[nH]c1=O (stereo not drawn)	2.2	0.4	-1.5	3.2	1.4	-6.8
C[C@H](CO)N1C[C@H](C)[C@H](CN(C)C(=O)Cc2ccncc2)Oc2ncc(Br)cc2C1=O	5.7	-0.1	7.2	0.2	-7.6	-18.4
CC(C)N(CC#CC(O)(c1ccccc1)c1ccccc1)C(C)C	-31.8	1.2	-59.2	-21.4	95.6*	98.2*
COc1cccc(CNC(=O)c2cc(S(=O)(=O)N3CCCC3)cn2C)c1	-1.2	3.3	-0.8	-0.3	5.7	-7.4
CN(C)CCNc1nc(-c2ccccc2F)c2sccc2n1	-34.0	1.7	-10.9	-8.9	40.1*	21.1
COc1ccccc1NC(=O)COC(=O)c1c(C)nn(-c2ccccc2)c1C	-31.5	17.3	-0.9	-0.1	17.0	5.8
N#Cc1ccccc1OCCCN1CCC(C(O)(c2ccccc2)c2ccccc2)CC1	-20.1	14.2	-13.3	-3.2	10.7	27.1*
OC1(c2cccs2)CN(c2ccc(Br)cc2)C2=[N+]1CCCS2 (stereo not drawn)	-28.3	0.4	-13.8	-20.4	19.7	27.1*
Cn1cc(-c2csc(C(O)c3ccc(F)c(F)c3)n2)cn1 (stereo not drawn)	3.5	2.1	1.9	4.4	-2.6	-0.2
COCc1cc(C)n(CC(=O)Nc2ccc(N3CCOCC3)cc2)c(=O)c1C#N	-3.9	0.3	-2.3	2.6	6.3	-7.0
CCOC(=O)CSc1nnc(CNC(=O)c2ccc([N+](=O)[O-])cc2)n1C	21.9*	1.3	12.9	4.6	-6.1	-10.2
C=CCC(O)(CCN1CCCCC1)c1ccccc1 (stereo not drawn)	-14.6	0.2	-24.1	-9.9	45.8*	32.8*
Cc1onc(-c2c(Cl)cccc2Cl)c1C(=O)N1CCc2ccccc2C1	-21.8	-1.1	-16.1	-7.6	11.6	32.0*
CC[N+](CC)(CC#Cc1ccccc1)CC#Cc1ccccc1	-31.4	0.3	-47.7	-21.9	30.7*	22.7
CC(NC(=O)c1ccccc1)C(=O)OCn1nnc2ccccc2c1=O (stereo not drawn)	20.4*	1.3	11.8	-3.5	-8.0	-14.1
Cc1ccc(C2=NNC(C(O)C(O)C(O)CO)S2)cc1 (stereo not drawn)	29.7*	0.4	-3.3	-0.5	9.4	2.5
O=C(NCCCN1CCOCC1)c1ccc(Cl)c([N+](=O)[O-])c1	7.5	1.0	-2.9	-1.7	-3.0	1.4
